Results as given in ChEMBL document CHEMBL5058577, “EUbOPEN Chemogenomics Library 2 (Multiplex)” (2022).

System: U2OS
Assay: Multiplex assay against U2OS
Format: toxicity, cell-based
Details: human
How it was run: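 Tubulin, mitochondrial-mass and membrane-permeability phenotypes are per cents of healthy-nucleus cells. Cells were gated by CellPathfinder machine learning into Hoechst high-intensity objects or normal cells, normal cells into healthy, pyknosed or fragmented nuclei, and pyknosed cells into mitotic or apoptotic. Before that, live cells stained at seeding with Hoechst33342, BioTracker Green Microtubule Cytoskeleton Dye, MitoTracker Red and Annexin V Alexa Fluor 680 were imaged on a CQ1 microscope at 37°C and 5% CO2 after compound addition.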

[1] = 12 h, 1 µM, compound concentration 1 uM, replicate 1
[2] = 12 h, 1 µM, compound concentration 1 uM, replicate 2
[3] = 12 h, 10 µM, compound concentration 10 uM, replicate 1
[4] = 12 h, 10 µM, compound concentration 10 uM, replicate 2
[5] = 24 h, 1 µM, compound concentration 1 uM, replicate 1
[6] = 24 h, 1 µM, compound concentration 1 uM, replicate 2
[7] = 24 h, 10 µM, compound concentration 10 uM, replicate 1
[8] = 24 h, 10 µM, compound concentration 10 uM, replicate 2
[9] = 48 h, 1 µM, compound concentration 1 uM, replicate 1
[10] = 48 h, 1 µM, compound concentration 1 uM, replicate 2
[11] = 48 h, 10 µM, compound concentration 10 uM, replicate 1
[12] = 48 h, 10 µM, compound concentration 10 uM, replicate 2

For CCCCC(=O)N(Cc1ccc(-c2ccccc2-c2nnn[nH]2)cc1)[C@H](C(=O)O)C(C)C, the “Population Apoptotic (%)” value [1] was 85%, the “Population Fragmented Nuclei (%)” value [1] was 28% and the “Population Healthy Nuclei (%)” value [1] was 63%. The “Population Hoechst High Intensity Objects (%)” value [1] was 1%, the “Population Membrane Permeable-Phenotype (%)” value [1] was 8% and the “Population Mitochondria Different-Phenotype (%)” value [1] was 3%. For the same compound, the “Population Mitotic Cells (%)” value [1] was 14%, the “Population Normal (%)” value [1] was 98% and the “Population Pyknosed Nuclei (%)” value [1] was 8%. The “Population Tubulin-Different-Phenotype (%)” value [1] was 4%, the “Total Cell Count” value [1] was 259 and the “Population Apoptotic (%)” value [2] was 100%. The “Population Fragmented Nuclei (%)” value [2] was 15%, the “Population Healthy Nuclei (%)” value [2] was 79% and the “Population Hoechst High Intensity Objects (%)” value [2] was 3%. The “Population Membrane Permeable-Phenotype (%)” value [2] was 9%, the “Population Mitochondria Different-Phenotype (%)” value [2] was 5% and the “Population Mitotic Cells (%)” value [2] was 0%. For the same compound, the “Population Normal (%)” value [2] was 96%, the “Population Pyknosed Nuclei (%)” value [2] was 4% and the “Population Tubulin-Different-Phenotype (%)” value [2] was 2%. For the same compound, the “Total Cell Count” value [2] was 130, the “Population Apoptotic (%)” value [3] was 75% and the “Population Fragmented Nuclei (%)” value [3] was 35%. For the same compound, the “Population Healthy Nuclei (%)” value [3] was 55%, the “Population Hoechst High Intensity Objects (%)” value [3] was 1% and the “Population Membrane Permeable-Phenotype (%)” value [3] was 3%. For the same compound, the “Population Mitochondria Different-Phenotype (%)” value [3] was 2%, the “Population Mitotic Cells (%)” value [3] was 25% and the “Population Normal (%)” value [3] was 98%. For the same compound, the “Population Pyknosed Nuclei (%)” value [3] was 9%, the “Population Tubulin-Different-Phenotype (%)” value [3] was 2% and the “Total Cell Count” value [3] was 218. For the same compound, the “Population Fragmented Nuclei (%)” value [4] was 24%, the “Population Healthy Nuclei (%)” value [4] was 71% and the “Population Hoechst High Intensity Objects (%)” value [4] was 0%. For the same compound, the “Population Membrane Permeable-Phenotype (%)” value [4] was 1%, the “Population Normal (%)” value [4] was 99% and the “Population Pyknosed Nuclei (%)” value [4] was 3%. The “Population Tubulin-Different-Phenotype (%)” value [4] was 0%, the “Total Cell Count” value [4] was 108 and the “Population Apoptotic (%)” value [5] was 86%. The “Population Fragmented Nuclei (%)” value [5] was 23%, the “Population Healthy Nuclei (%)” value [5] was 68% and the “Population Hoechst High Intensity Objects (%)” value [5] was 2%. For the same compound, the “Population Membrane Permeable-Phenotype (%)” value [5] was 5%, the “Population Mitochondria Different-Phenotype (%)” value [5] was 3% and the “Population Mitotic Cells (%)” value [5] was 13%. The “Population Normal (%)” value [5] was 97%, the “Population Pyknosed Nuclei (%)” value [5] was 7% and the “Population Tubulin-Different-Phenotype (%)” value [5] was 2%. The “Total Cell Count” value [5] was 289, the “Population Apoptotic (%)” value [6] was 83% and the “Population Fragmented Nuclei (%)” value [6] was 10%. For the same compound, the “Population Healthy Nuclei (%)” value [6] was 77%, the “Population Hoechst High Intensity Objects (%)” value [6] was 6% and the “Population Membrane Permeable-Phenotype (%)” value [6] was 9%. For the same compound, the “Population Mitochondria Different-Phenotype (%)” value [6] was 6%, the “Population Mitotic Cells (%)” value [6] was 16% and the “Population Normal (%)” value [6] was 93%. The “Population Pyknosed Nuclei (%)” value [6] was 12%, the “Population Tubulin-Different-Phenotype (%)” value [6] was 7% and the “Total Cell Count” value [6] was 158. For the same compound, the “Population Apoptotic (%)” value [7] was 82%, the “Population Fragmented Nuclei (%)” value [7] was 31% and the “Population Healthy Nuclei (%)” value [7] was 59%. The “Population Hoechst High Intensity Objects (%)” value [7] was 2%, the “Population Membrane Permeable-Phenotype (%)” value [7] was 3% and the “Population Mitochondria Different-Phenotype (%)” value [7] was 2%. The “Population Mitotic Cells (%)” value [7] was 17%, the “Population Normal (%)” value [7] was 97% and the “Population Pyknosed Nuclei (%)” value [7] was 8%. For the same compound, the “Population Tubulin-Different-Phenotype (%)” value [7] was 2%, the “Total Cell Count” value [7] was 272 and the “Population Apoptotic (%)” value [8] was 84%. For the same compound, the “Population Fragmented Nuclei (%)” value [8] was 22%, the “Population Healthy Nuclei (%)” value [8] was 67% and the “Population Hoechst High Intensity Objects (%)” value [8] was 0%. For the same compound, the “Population Membrane Permeable-Phenotype (%)” value [8] was 4%, the “Population Mitochondria Different-Phenotype (%)” value [8] was 8% and the “Population Mitotic Cells (%)” value [8] was 15%. For the same compound, the “Population Normal (%)” value [8] was 100%, the “Population Pyknosed Nuclei (%)” value [8] was 9% and the “Population Tubulin-Different-Phenotype (%)” value [8] was 6%. For the same compound, the “Total Cell Count” value [8] was 135, the “Population Apoptotic (%)” value [9] was 86% and the “Population Fragmented Nuclei (%)” value [9] was 17%. The “Population Healthy Nuclei (%)” value [9] was 75%, the “Population Hoechst High Intensity Objects (%)” value [9] was 2% and the “Population Membrane Permeable-Phenotype (%)” value [9] was 5%. The “Population Mitochondria Different-Phenotype (%)” value [9] was 3%, the “Population Mitotic Cells (%)” value [9] was 13% and the “Population Normal (%)” value [9] was 97%. The “Population Pyknosed Nuclei (%)” value [9] was 7%, the “Population Tubulin-Different-Phenotype (%)” value [9] was 2% and the “Total Cell Count” value [9] was 397. The “Population Apoptotic (%)” value [10] was 85%, the “Population Fragmented Nuclei (%)” value [10] was 20% and the “Population Healthy Nuclei (%)” value [10] was 68%. For the same compound, the “Population Hoechst High Intensity Objects (%)” value [10] was 3%, the “Population Membrane Permeable-Phenotype (%)” value [10] was 7% and the “Population Mitotic Cells (%)” value [10] was 15%. The “Population Normal (%)” value [10] was 96%, the “Population Pyknosed Nuclei (%)” value [10] was 10% and the “Population Tubulin-Different-Phenotype (%)” value [10] was 3%. For the same compound, the “Total Cell Count” value [10] was 201, the “Population Apoptotic (%)” value [11] was 83% and the “Population Fragmented Nuclei (%)” value [11] was 22%. For the same compound, the “Population Healthy Nuclei (%)” value [11] was 70%, the “Population Hoechst High Intensity Objects (%)” value [11] was 1% and the “Population Membrane Permeable-Phenotype (%)” value [11] was 6%. The “Population Mitochondria Different-Phenotype (%)” value [11] was 2%, the “Population Mitotic Cells (%)” value [11] was 16% and the “Population Normal (%)” value [11] was 98%. The “Population Pyknosed Nuclei (%)” value [11] was 7%, the “Population Tubulin-Different-Phenotype (%)” value [11] was 2% and the “Total Cell Count” value [11] was 347. The “Population Apoptotic (%)” value [12] was 87%, the “Population Fragmented Nuclei (%)” value [12] was 21% and the “Population Healthy Nuclei (%)” value [12] was 60%. The “Population Hoechst High Intensity Objects (%)” value [12] was 4%, the “Population Membrane Permeable-Phenotype (%)” value [12] was 4% and the “Population Mitochondria Different-Phenotype (%)” value [12] was 3%. The “Population Mitotic Cells (%)” value [12] was 12%, the “Population Normal (%)” value [12] was 95% and the “Population Pyknosed Nuclei (%)” value [12] was 17%. For the same compound, the “Population Tubulin-Different-Phenotype (%)” value [12] was 6% and the “Total Cell Count” value [12] was 188.
